Data set [1] has as its target T1, Lysyl oxidase homolog 2 (Homo sapiens, UniProt Q9Y4K0).
T1 sequence (Q9Y4K0 whole entry): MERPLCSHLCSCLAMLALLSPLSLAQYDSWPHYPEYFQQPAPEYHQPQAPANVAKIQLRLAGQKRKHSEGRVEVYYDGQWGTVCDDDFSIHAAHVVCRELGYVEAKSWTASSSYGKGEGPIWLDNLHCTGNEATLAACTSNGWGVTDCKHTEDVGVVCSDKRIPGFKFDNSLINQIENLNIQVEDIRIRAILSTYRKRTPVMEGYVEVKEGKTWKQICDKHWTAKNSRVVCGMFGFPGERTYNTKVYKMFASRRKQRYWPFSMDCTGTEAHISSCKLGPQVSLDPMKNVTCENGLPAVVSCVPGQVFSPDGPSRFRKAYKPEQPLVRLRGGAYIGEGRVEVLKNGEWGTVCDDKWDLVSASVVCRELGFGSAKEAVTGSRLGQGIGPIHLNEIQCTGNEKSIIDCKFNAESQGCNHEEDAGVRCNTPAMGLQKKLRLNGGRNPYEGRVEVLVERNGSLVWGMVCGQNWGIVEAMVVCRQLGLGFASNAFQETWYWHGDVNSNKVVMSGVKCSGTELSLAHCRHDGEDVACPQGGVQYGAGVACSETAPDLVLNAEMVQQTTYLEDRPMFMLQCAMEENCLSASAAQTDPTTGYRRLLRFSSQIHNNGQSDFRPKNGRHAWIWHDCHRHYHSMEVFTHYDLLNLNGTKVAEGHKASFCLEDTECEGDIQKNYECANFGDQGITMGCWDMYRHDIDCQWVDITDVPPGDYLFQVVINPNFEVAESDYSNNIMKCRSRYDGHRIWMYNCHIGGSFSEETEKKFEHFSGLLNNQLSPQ
The experiment in a line: Inhibition of human LOXL2 expressed in CHO cells assessed as reduction of H2O2 production from oxidative deamination of DAP preincubated for 2 hrs followed by substrate addition measured every 2 mins for 1 hr by amplex red reagent-based fluorescence assay. Type of data set: cell-based.

The nature of data set [2]: Cmax in C57BL/6 mouse plasma at 30 mg/kg, po by LC-MS/MS analysis. Further details: dose 30 mg/kg, route oral. The data set is classed as ADME, organism-based. The essentials:
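Normal C57BL/6 mice, n = 3 per time point, received a single oral 30 mg/kg dose formulated in 0.5% methylcellulose.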

Another data set concerns the target T2, MAO-B (Homo sapiens, UniProt P27338).
T2 sequence (P27338 whole entry): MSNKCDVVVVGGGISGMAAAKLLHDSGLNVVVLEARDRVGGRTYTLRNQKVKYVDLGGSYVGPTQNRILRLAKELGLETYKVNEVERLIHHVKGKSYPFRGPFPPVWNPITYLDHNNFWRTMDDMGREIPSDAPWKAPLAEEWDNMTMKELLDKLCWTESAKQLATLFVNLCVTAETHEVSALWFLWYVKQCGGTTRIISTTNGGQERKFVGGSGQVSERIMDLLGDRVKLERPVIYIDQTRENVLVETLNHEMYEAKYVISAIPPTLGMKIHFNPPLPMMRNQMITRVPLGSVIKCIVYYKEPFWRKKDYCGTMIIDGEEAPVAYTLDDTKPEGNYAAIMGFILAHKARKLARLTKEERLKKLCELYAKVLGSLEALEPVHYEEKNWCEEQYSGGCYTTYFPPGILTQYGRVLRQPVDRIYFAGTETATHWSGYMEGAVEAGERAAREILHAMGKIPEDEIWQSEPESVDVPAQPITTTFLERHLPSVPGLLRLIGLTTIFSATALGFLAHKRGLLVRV
The data set is described as follows: Inhibition of recombinant human MAO-B assessed as reduction of H2O2 production from oxidative deamination of benzylamine at 10 uM preincubated for 2 hrs followed by substrate addition. The conditions noted are these: probe benzylamine. The essentials:
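Purified recombinant human MAO-A (tyramine substrate) or MAO-B (benzylamine substrate) was preincubated with compound for 2 h. Percent inhibition was calculated against vehicle and enzyme-free controls.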

Data set [3] addresses T3, Lysyl oxidase homolog 2 (Homo sapiens) (UniProt Q9Y4K0).
T3 sequence (whole entry): T1 sequence (Q9Y4K0 whole entry)
The data set is described as follows: Irreversible inhibition of human LOXL2 assessed as reduction of H2O2 production from oxidative deamination of DAP at 1000 times IC50 preincubated for 2 hrs followed by compound washout and subsequent incubation for 2 hrs prior to substrate addition measured every 2 mins for 40 mins by amplex red reagent-based fluorescence assay relative to control. The essentials: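 Wells were washed repeatedly with PBS and equilibrated for 2 h. Recovered activity was then compared with nonwashed controls.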

For data set [4], the target named is T4, Lysyl oxidase homolog 2 (Mus musculus) (UniProt P58022).
T4 sequence (whole entry): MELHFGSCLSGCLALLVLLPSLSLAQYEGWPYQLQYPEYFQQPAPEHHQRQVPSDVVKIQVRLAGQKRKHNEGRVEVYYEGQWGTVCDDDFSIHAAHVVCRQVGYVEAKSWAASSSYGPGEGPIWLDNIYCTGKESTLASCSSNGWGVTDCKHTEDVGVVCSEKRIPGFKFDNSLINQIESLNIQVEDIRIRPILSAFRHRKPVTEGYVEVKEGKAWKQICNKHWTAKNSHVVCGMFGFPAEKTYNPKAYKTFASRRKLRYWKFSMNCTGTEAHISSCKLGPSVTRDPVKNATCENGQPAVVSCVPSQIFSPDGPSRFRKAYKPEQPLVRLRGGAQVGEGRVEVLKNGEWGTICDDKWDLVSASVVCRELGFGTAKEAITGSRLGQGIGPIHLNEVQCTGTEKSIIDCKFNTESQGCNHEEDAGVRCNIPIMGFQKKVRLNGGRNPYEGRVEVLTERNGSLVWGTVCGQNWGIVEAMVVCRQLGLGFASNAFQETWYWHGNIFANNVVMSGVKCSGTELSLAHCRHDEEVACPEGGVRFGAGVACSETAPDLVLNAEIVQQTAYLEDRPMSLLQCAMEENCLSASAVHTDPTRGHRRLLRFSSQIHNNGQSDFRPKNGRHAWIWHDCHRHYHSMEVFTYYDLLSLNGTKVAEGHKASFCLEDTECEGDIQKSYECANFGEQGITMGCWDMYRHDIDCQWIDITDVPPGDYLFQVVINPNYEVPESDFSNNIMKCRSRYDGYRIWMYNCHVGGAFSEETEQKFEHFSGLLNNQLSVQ
The experiment in a line: (§1) Inhibition of recombinant mouse LOXL2 expressed in mouse whole blood assessed as reduction of H2O2 production from oxidative deamination of DAP preincubated for 2 hrs followed by substrate addition measured every 2 mins for 1 hr by amplex red reagent-based fluorescence assay.

For data set [5], the target named is T5, Lysyl oxidase homolog 2 (Mus musculus, UniProt P58022).
T5 sequence (P58022 whole entry): T4 sequence (whole entry)
The data set is described as §1.

The subject of a further data set is Mus musculus. The experiment in a line: Toxicity in C57BL/6 mouse assessed as body weight loss at 3 to 60 mg/kg, po qd administered 15 days starting 1 day prior to bleomycin instillation. The data set is classed as organism-based. The settings on record: in vivo.

Consider one compound from ChEMBL document CHEMBL4049456, “Identification of 4-(Aminomethyl)-6-(trifluoromethyl)-2-(phenoxy)pyridine Derivatives as Potent, Selective, and Orally Efficacious Inhibitors of the Copper-Dependent Amine Oxidase, Lysyl Oxidase-Like 2 (LOXL2)” (J Med Chem, 2017).

SMILES strings stand for the structures. pIC50: −log10 of the molar value. Some results are limits rather than exact numbers.

The pIC50 is the negative decadic logarithm of the IC50, by convention in mol/L. The term Cmax denotes the peak of the concentration-time curve. The inhibition is the change of the read-out against control, counted positive when it falls. Broadly, the IC90 is the concentration at which the effect reaches the 90% level. Turning to `Cl.NCc1cc(Oc2cccc(C(=O)N3C[C@@H](O)[C@H](F)C3)c2)nc(C(F)(F)F)c1` (racemic), the figures for the pIC50 on Lysyl oxidase homolog 2 [1] and at Lysyl oxidase homolog 2 [5] were 7.11 and 6.07, respectively. The same compound displayed a Cmax in data set [2] of 3.09 µM. In addition, the inhibition at 2 h, 10 µM on MAO-B was less than 10%. The inhibition in data set [3] turned out to be 77%. Also, the IC90 in data set [4] stood at 5.6 µM. Also, the Activity with Mus musculus is on record as less than 5%.
